Active and inactive are the calls of the source. No cut-off for these calls is given here.
How the values were obtained:
[1] = Toxicity in neutropenic CD-1 mouse deep thigh infection model infected with Acinetobacter baumannii ATCC 19606 assessed as body weight change at 0.16 mg/kg, ip measured after 4 days; format: organism-based; settings: in vivo, 96 h, time 4 day
In short: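 Neutropenic mice infected intramuscularly in the right thigh with 10⁶ cells per mL of A. baumannii ATCC 19606. […] Body weight monitored for toxicity. Euthanasia 4 days post-infection (day 8). n = 6 per group, from three inocula.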

[2] = Hemolytic activity against human RBC incubated for 1 hr by microplate reader analysis; format: toxicity, cell-based, Erythrocyte; settings: red blood cells (erythrocytes)
In short: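 Human red blood cells exposed to peptides up to 50 μM; hemolysis measured, IC50 derived where reached.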

[3] = test system: Staphylococcus aureus; test: Antimicrobial activity against Staphylococcus aureus NE163 harboring single transposon insertion mutation in aureolysin at 30 uM incubated for 18 hrs relative to control; format: functional
In short: (§1)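 CA-MRSA USA300 LAC derivative JE2 and single transposon insertion mutants derived from JE2, each lacking an extracellular protease gene, were exposed to peptides up to 30 μM. The read-out was percent growth inhibition. Peptides were dissolved in PBS, and tests were run in triplicate.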

[4] = test system: Staphylococcus aureus; test: Antimicrobial activity against Staphylococcus aureus NE1506 harboring single transposon insertion mutation in V8 protease at 30 uM incubated for 18 hrs relative to control; format: functional; in short: as §1
[5] = test system: Staphylococcus aureus; test: Antimicrobial activity against Staphylococcus aureus NE1740 harboring single transposon insertion mutation in staphopain A at 30 uM incubated for 18 hrs relative to control; format: functional; in short: as §1
[6] = Toxicity against reconstructed human skin model assessed as irritation at 50 uM incubated for 1 hr followed by compound washout measured after 42 hrs by MTT assay; format: tissue-based, Skin of body
In short: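 Reconstructed human epidermis with stratum corneum, per OECD TG 439 skin irritation guideline. Tissues exposed 1 h to peptide at 50 μM, then 42 h post-treatment incubation. Viability read by MTT. Controls were SDS and melittin.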

[7] = Stability in human serum assessed as half life at 10 mg/ml by UPLC-MS analysis; format: ADME, cell-free
In short: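 Peptides dissolved in PBS and incubated in 25% human serum. Intact peptide remaining followed over time to at least 6 h; half-life taken as time to 50% stability.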

[8] = test system: Acinetobacter baumannii; test: Anti-infective activity against Acinetobacter baumannii ATCC 19606 infected in neutropenic CD-1 mouse deep thigh infection model assessed as reduction in bacterial load at 0.16 mg/kg, ip measured after 4 days; format: functional, organism-based; settings: time 4.0 day
In short: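 Neutropenic mice infected intramuscularly in right thigh with 10⁶ cells per mL A. baumannii ATCC 19606; single intraperitoneal peptide dose at 10× MIC; bacterial load determined 4 days after treatment (euthanized day 8); n = 6 per group from three inocula; one-way ANOVA with Dunnett's test versus untreated.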

[9] = test system: Mus musculus; test: Induction of wound healing activity in immunosuppressed Balb/c mouse excisional dorsal wound infection model infected with Acinetobacter baumannii NCTC 13301 assessed as reduction in necrosis of epidermal tissue at wound edges at about 10 mg/kg treated for 7 days once daily; format: functional, organism-based; settings: time 7.0 day
[10] = Toxicity in immunosuppressed Balb/c mouse excisional dorsal wound infection model infected with Acinetobacter baumannii NCTC 13301 assessed as body weight loss at about 10 mg/kg treated for 7 days once daily measured after 45 days; format: organism-based; settings: in vivo, 1080 h, time 45 day
In short: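 Excisional dorsal wound model in immunosuppressed mice infected with 5 × 10⁴ cells per mL of A. baumannii. Treated, PBS-treated and untreated groups were compared. Body weight and survival were followed for 45 days.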

[11] = Toxicity in immunosuppressed Balb/c mouse excisional dorsal wound infection model infected with Acinetobacter baumannii NCTC 13301 assessed as decrease in animal survival at about 10 mg/kg treated for 7 days once daily measured after 45 days; format: organism-based; settings: in vivo, 1080 h, time 45 day
[12] = test system: Enterococcus faecium; test: Depolarization of cytoplasmic membrane in Enterococcus faecium ATCC 700221 at MIC measured for 45 mins by DiSC3-(5) dye based assay; format: functional, organism-based
In short: (§2)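 Bacteria loaded with membrane-potential dye DiSC3-(5), then treated with peptide at its MIC for the respective strain; depolarization read as rise in dye fluorescence; polymyxin B and levofloxacin as reference antibiotics.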

[13] = test system: Staphylococcus aureus; test: Depolarization of cytoplasmic membrane in Staphylococcus aureus ATCC 12600 at MIC measured for 45 mins by DiSC3-(5) dye based assay; format: functional, organism-based; in short: as §2
[14] = test system: Acinetobacter baumannii; test: Depolarization of cytoplasmic membrane in Acinetobacter baumannii ATCC 19606 at MIC measured for 45 mins by DiSC3-(5) dye based assay; format: functional, organism-based; in short: as §2
[15] = test system: Escherichia coli; test: Depolarization of cytoplasmic membrane in Escherichia coli ATCC 11775 at MIC measured for 45 mins by DiSC3-(5) dye based assay; format: functional, organism-based; in short: as §2
[16] = test system: Acinetobacter baumannii; test: Induction of outer membrane permeabilization in Acinetobacter baumannii ATCC 19606 measured for 20 mins by NPN uptake assay; format: functional, organism-based
[17] = test system: A498; test: Anti-cancer activity against human A498 cells incubated for 72 hrs by Cell Titer Glo assay; format: functional, cell-based; settings: A498, 72 h
[18] = test system: CAKI-1; test: Anti-cancer activity against human CAKI-1 cells incubated for 72 hrs by Cell Titer Glo assay; format: functional, cell-based; settings: CAKI-1, 72 h
[19] = test system: HCT-15; test: Anti-cancer activity against human HCT-15 cells incubated for 72 hrs by Cell Titer Glo assay; format: functional, cell-based; settings: HCT-15, 72 h
[20] = test system: HL-60; test: Anti-cancer activity against human HL-60 cells incubated for 72 hrs by Cell Titer Glo assay; format: functional, cell-based; settings: HL-60, 72 h
[21] = test system: MCF7; test: Anti-cancer activity against human MCF7 cells incubated for 72 hrs by Cell Titer Glo assay; format: functional, cell-based; settings: MCF7, 72 h
[22] = test system: OVCAR-3; test: Anti-cancer activity against human OVCAR-3 cells incubated for 72 hrs by Cell Titer Glo assay; format: functional, cell-based; settings: OVCAR-3, 72 h
[23] = test system: RPMI-8226; test: Anti-cancer activity against human RPMI-8226 cells incubated for 72 hrs by Cell Titer Glo assay; format: functional, cell-based; settings: RPMI-8226, 72 h
[24] = test system: SK-OV-3; test: Anti-cancer activity against human SK-OV-3 cells incubated for 72 hrs by Cell Titer Glo assay; format: functional, cell-based; settings: SK-OV-3, 72 h
[25] = test system: T47D; test: Anti-cancer activity against human T47D cells incubated for 72 hrs by Cell Titer Glo assay; format: functional, cell-based
[26] = test system: K562; test: pH-dependent anticancer activity against human K562 cells in PBS medium at 10 uM incubated for 1 hr; format: functional, cell-based
In short: (§3)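 Cells cultured in RPMI, DMEM or PBS, each adjusted to pH 8, 7 or 6, plus one unadjusted (~7.6). Peptide at 10 μM for only 1 h, to limit pH drift from CO₂-bicarbonate buffering. Cell viability read. Controls were melittin, ampicillin and PBS. Two independent repetitions; effects analysed by ANOVA.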

[27] = test system: MCF7; test: pH-dependent anticancer activity against human MCF7 cells in RPMI medium at 10 uM incubated for 1 hr; format: functional, cell-based; in short: as §3
[28] = test system: MCF7; test: pH-dependent anticancer activity against human MCF7 cells in DMEM medium at 10 uM incubated for 1 hr; format: functional, cell-based; in short: as §3
[29] = test system: MCF7; test: Induction of apoptosis in human MCF7 cells in DMEM medium at pH 6 assessed as increase in cleaved PARP level at 5 uM; format: functional, cell-based
In short: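 MCF-7 cells treated with peptides at pH 6; apoptosis detected by immunoblotting for cleaved PARP and cleaved caspase-3.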

[30] = Cytotoxicity against human granulocytes assessed as deleterious effect upto 50 uM by flow cytometry; format: toxicity, cell-based; settings: granulocyte
In short: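 Whole blood from a healthy donor treated with peptides up to 50 μM; effect on B and T lymphocytes, granulocytes and monocytes assessed.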

## H-KKKKLKKILKKLFQFINQLDNQLQDIKQNK-NH2
[1]
  Activity: Non-Toxic
[2]
  IC50 at 1 h: > 50000 nM
[3]
  inhibition at 30 µM: < 45%
[4]
  inhibition at 30 µM: < 45%
[5]
  inhibition at 30 µM: < 45%
[6]
  Activity: Non-Toxic
[7]
  half-life at 10 mg/ml: > 6 h
[8]
  Activity: Active
[9]
  Activity: Active
[10]
  Activity: Toxic
[11]
  Activity: Toxic
[12]
  Activity: Active
[13]
  Activity: Active
[14]
  Activity: Active
[15]
  Activity: Active
[16]
  Activity: inactive
[17]
  IC50: 1000 nM
[18]
  IC50: 1000 nM
[19]
  IC50: 1000 nM
[20]
  IC50: 1000 nM
[21]
  IC50: 1000 nM
[22]
  IC50: 1000 nM
[23]
  IC50: 1000 nM
[24]
  IC50: 1000 nM
[25]
  IC50: 1000 nM
[26]
  Activity: Active
[27]
  Activity: Active
[28]
  Activity: Active
[29]
  Activity: Active
[30]
  Activity: Non-Toxic
